The text below walks through data of ChEMBL document CHEMBL4837210 (Eur J Med Chem, 2021).

The source made the active and inactive calls. The calls are words filed in the database; no cut-off is given here. Some results are limits rather than exact numbers.

In experiment [1] the test system is Bacillus subtilis. Kind of experiment: Antibacterial activity against penicillin-susceptible Bacillus subtilis ATCC 9372 assessed as bacterial growth inhibition incubated for 24 hrs by CLSI protocol based broth microdilution method. It counts as functional.
In a further experiment the test system is Streptococcus pyogenes. In words: Antibacterial activity against erythromycin-susceptible Streptococcus pyogenes clinical isolate 1 assessed as bacterial growth inhibition incubated for 24 hrs by CLSI protocol based broth microdilution method. It counts as functional. Background: In broth dilution the organism is exposed to a series of concentrations in liquid medium.

A further experiment deals with Escherichia coli. In words: Antibacterial activity against penicillin-susceptible Escherichia coli ATCC 25922 assessed as inhibition of bacterial growth measured by broth microdilution method. It counts as functional. The settings on record: time 24 hrs. Summed up: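 Broth microdilution in Mueller Hinton broth. A 0.5 McFarland suspension was diluted tenfold, giving an inoculum of 1.5 × 10⁷ cfu/mL. This was added to 2-fold serial compound dilutions from […]. Plates were incubated aerobically at 37 °C for 24 h. MIC was the lowest concentration with no visible turbidity.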

The subject of experiment [2] is Staphylococcus aureus. Kind of experiment: Antibacterial activity against methicillin-resistant Staphylococcus aureus ATCC 43300 assessed as inhibition of bacterial growth by broth microdilution method. It counts as functional. The settings on record: time 24 hrs. An outline of the steps:
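Broth microdilution MIC. A 0.5 McFarland suspension was diluted 10-fold and added at 1.5 × 10⁷ cfu/mL to 2-fold dilutions (0.125–64) in Mueller Hinton broth. Incubated aerobically 24 h at 37 °C. MIC was the lowest concentration with no visible turbidity.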

The test system of experiment [3] is Staphylococcus aureus. Kind of experiment: Bactericidal activity against erythromycin-susceptible Staphylococcus aureus ATCC 25923 measured after 24 hrs by CLSI protocol based method. It counts as functional. An outline of the steps: (§1)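 MBC after broth microdilution. After 24 h, aliquots from clear wells were plated on tryptic soy agar and incubated aerobically 24 h at 37 °C. MBC was the lowest concentration giving no colonies.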

Experiment [4] deals with Staphylococcus aureus. Kind of experiment: Bactericidal activity against methicillin-resistant Staphylococcus aureus ATCC 43300 measured after 24 hrs by CLSI protocol based method. It counts as functional. Summed up: as §1
Experiment [5] deals with Bacillus subtilis. In words: Bactericidal activity against penicillin-susceptible Bacillus subtilis ATCC 9372 measured after 24 hrs by CLSI protocol based method. It counts as functional. An outline of the steps: (§2)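 MBC followed on from the 24 h broth microdilution MIC plates. Aliquots from clear wells were spread on tryptic soy agar and incubated aerobically at 37 °C for 24 h. MBC was the minimum concentration giving no colonies.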

Experiment [6] relates to Bacillus pumilus. In words: Bactericidal activity against penicillin-susceptible Bacillus pumilus CMCC 63202 measured after 24 hrs by CLSI protocol based method. It counts as functional. An outline of the steps:
as §2

Experiment [7] concerns Staphylococcus epidermidis. Kind of experiment: Bactericidal activity against penicillin-resistant Staphylococcus epidermidis measured after 24 hrs by CLSI protocol based method. It counts as functional. Summed up:
as §1

In experiment [8] the test system is Staphylococcus aureus. Kind of experiment: Ratio of MBC to MIC against penicillin-resistant Staphylococcus aureus. It counts as functional. Summed up:
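MBC/MIC ratio from the broth microdilution MIC (24 h, 37 °C, MH broth) and the MBC (clear wells subcultured on tryptic soy agar, 24 h). A ratio ≤4 is read as bactericidal per CLSI.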

The subject of experiment [9] is Staphylococcus aureus. Kind of experiment: Bactericidal activity against […] Staphylococcus aureus ATCC 25923 assessed as log reduction in colony forming unit at 4 times MIC after 3 hrs by time kill assay. It counts as functional. Summed up:
(§3)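 Samples at 0, 3, 6, 9, 12 and 24 h were serially diluted in MH broth and plated on tryptic soy agar. CFU/mL from colony counts after 24 h at 37 °C.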

The test system of experiment [10] is Staphylococcus aureus. Kind of experiment: Bactericidal activity against […] Staphylococcus aureus ATCC 25923 assessed as log reduction in colony forming unit at 2 times MIC after 24 hrs by time kill assay. It counts as functional. An outline of the steps:
as §3

The subject of another experiment is Pseudomonas aeruginosa. In words: Inhibition of biofilm formation in Pseudomonas aeruginosa ATCC 27853 at 64 ug/ml incubated for 18 hrs by crystal violet staining based method. The settings on record: dose 64.0 µg/ml. It counts as functional, organism-based. An outline of the steps:
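P. aeruginosa ATCC27853 was grown overnight in MH medium, washed and diluted to OD₆₂₀ 0.05, grown to mid-log (OD₆₂₀ 0.3–0.5), then rediluted to 0.05. Cultures were grown statically with compound at 37 °C for 18 h. Wells were washed with PBS, fixed in methanol for 15 min and stained with 0.1% crystal violet for 30 min. Stain was solubilized in 1% SDS and read at A540, in triplicate.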

Experiment [11] concerns Bacillus pumilus. In words: Induction of morphological changes in Bacillus pumilus CMCC 63202 assessed as alteration in length measured at 0.5 times MIC after 18 hrs by Phase contrast light microscope analysis (reference value: 1.2 to 3 micrometer). It counts as functional.
Experiment [12] concerns Staphylococcus aureus. Kind of experiment: In vivo antibacterial activity against […] Staphylococcus aureus ATCC 25923 infected in Kunming mouse assessed as reduction in bacterial load at 1 mg/kg, administered 1 hr post bacterial infection and measured after 1 hr post compound treatment. It counts as functional, organism-based. An outline of the steps: (§4)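 Kunming mice (~25 g, 6 per group) infected intravenously with 6 × 10⁷ CFU S. aureus ATCC25923 in 0.2 mL saline. About 1 h later, 1, 5 or 25 mg/kg was given intraperitoneally in 0.5 mL vehicle, with linezolid as reference. Orbital blood (100 µL) was taken before and 1 h after treatment, spread on MH agar and counted after 24 h.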

In experiment [13] the test system is Staphylococcus aureus. In words: In vivo antibacterial activity against […] Staphylococcus aureus ATCC 25923 infected in Kunming mouse assessed as reduction in viable bacterial cells at 5 mg/kg, administered 1 hr post bacterial infection and measured after 1 hr post compound treatment. It counts as functional, organism-based. An outline of the steps: as §4

For orientation: MIC means the lowest concentration that inhibits growth of the organism. What is called MBC is the lowest tested concentration that kills the bacteria rather than only halting them.

For the compound `C[n+]1c2ccccc2c(/C=C/c2ccc(C(C)(C)C)cc2)c2ccccc21.[I-]`, the MIC in the experiment on Bacillus subtilis [1] was 0.25 µg/mL; in the experiment with Streptococcus pyogenes, under 0.125 µg/mL; with Escherichia coli it was over 64 µg/mL; with Staphylococcus aureus [2], 1 µg/mL; in [7], 1 µg/mL. The MBC with Staphylococcus aureus [3] came out at 2 µg/mL; against Staphylococcus aureus [4], 4 µg/mL; in the experiment on Bacillus subtilis [5], 0.5 µg/mL; against Bacillus pumilus [6], 2 µg/mL. Further, the Ratio with Staphylococcus aureus [8] stood at 2. Moreover, the Activity in the experiment with Staphylococcus aureus [9] amounted to 2.2 CFU; in the experiment on Staphylococcus aureus [10], 2.43 CFU; in the experiment with Bacillus pumilus [11] it was 20 um. For the same compound, the inhibition result in the experiment on Pseudomonas aeruginosa is “inactive”. Moreover, the result in the experiment on Staphylococcus aureus [12] was inactive. For the same compound, the result with Staphylococcus aureus [13] was Active.
